Assay results published in ChEMBL document CHEMBL1154832, “Synthesis and antitumor activity of new dihydropyridine thioglycosides and their corresponding dehydrogenated forms” (Eur J Med Chem, 2010).

Experiments:
[1] = system: Mus musculus; test: Acute toxicity in ip dosed Swiss albino mouse xenografted with human HepG2 cells assessed as mortality measured up to two weeks; assay type: organism-based; conditions: in vivo
How it was run: (§1)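 Adult Swiss albino mice fasted 12 h, randomised into groups of 10. Single i.p. administration at graded doses, 1 ml/kg body weight; controls received vehicle alone. Food and water given immediately after dosing. Mortality followed for up to two weeks. LD50 taken as the dose giving 50% mortality.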

[2] = system: Mus musculus; test: Acute toxicity in ip dosed Swiss albino mouse inoculated with human HeLa cells assessed as mortality measured up to two weeks; assay type: organism-based; conditions: in vivo; how it was run: as §1
[3] = system: HepG2; test: Antitumor activity against human HepG2 cells xenografted in Swiss albino mouse assessed as increase in life span at 10 ug/kg, ip for 10 consecutive days relative to control; assay type: functional
How it was run: (§2)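 Male Swiss albino mice (20 ± 2 g), acclimatised one week at 25–27 °C, 12 h light/dark. Ascites tumour established by i.p. inoculation of 1 × 10⁶ viable cells. Dosing began 24 h after inoculation, i.p. daily for 10 consecutive days. DMSO vehicle control group; cisplatine 2 mg/kg i.p. for 10 days as reference. Survival time recorded and % increase in life span derived; mean ± SE, n = 10 mice.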

[4] = system: HeLa; test: Antitumor activity against human HeLa cells xenografted in Swiss albino mouse assessed as increase in life span at 10 ug/kg, ip for 10 consecutive days relative to control; assay type: functional; how it was run: as §2

Row | SMILES | LD50 [1] | LD50 [2] | Activity [3] | Activity [4]
1 | CC(=O)O[C@H]1O[C@@H](Sc2nc(N)c(C#N)c(-c3ccc4ccccc4c3)c2C#N)[C@H](OC(C)=O)[C@@H](OC(C)=O)[C@@H]1OC(C)=O | 0.06 mg/kg | 0.06 mg/kg | 49% | 40%
2 | COc1ccc(-c2c(C#N)c(N)nc(S[C@@H]3O[C@H](OC(C)=O)[C@H](OC(C)=O)[C@H](OC(C)=O)[C@H]3OC(C)=O)c2C#N)cc1 | 0.065 mg/kg | 0.07 mg/kg | 48% | 47%
3 | CC(=O)O[C@H]1O[C@@H](SC2=C(C#N)C(c3ccc([N+](=O)[O-])cc3)C(C#N)=C(N)N2)[C@H](OC(C)=O)[C@@H](OC(C)=O)[C@@H]1OC(=O)O (stereo not given in full) | 0.085 mg/kg | 0.07 mg/kg | 34% | 27%
4 | N#CC1=C(N)NC(S[C@@H]2O[C@H](O)[C@@H](O)[C@H](O)[C@H]2O)=C(C#N)C1c1ccc2ccccc2c1 (stereo not given in full) | 0.11 mg/kg | 0.115 mg/kg | 50% | 39%
5 | CC(=O)O[C@H]1O[C@@H](Sc2nc(N)c(C#N)c(-c3ccccc3)c2C#N)[C@H](OC(C)=O)[C@@H](OC(C)=O)[C@H]1OC(C)=O | 0.065 mg/kg | 0.06 mg/kg | 43% | 38%
6 | CC(=O)O[C@H]1O[C@@H](SC2=C(C#N)C(c3ccccc3)C(C#N)=C(N)N2)[C@H](OC(C)=O)[C@@H](OC(C)=O)[C@H]1OC(=O)O (stereo not given in full) | 0.07 mg/kg | 0.06 mg/kg | 34% | 30%
7 | CC(=O)O[C@H]1O[C@@H](SC2=C(C#N)C(c3ccc4ccccc4c3)C(C#N)=C(N)N2)[C@H](OC(C)=O)[C@@H](OC(C)=O)[C@H]1OC(=O)O (stereo not given in full) | 0.065 mg/kg | 0.07 mg/kg | 38% | 31%
8 | CC(=O)O[C@H]1O[C@@H](Sc2nc(N)c(C#N)c(-c3ccc(Br)cc3)c2C#N)[C@H](OC(C)=O)[C@@H](OC(C)=O)[C@@H]1OC(C)=O | 0.065 mg/kg | 0.075 mg/kg | 48% | 46%
9 | COc1ccc(-c2c(C#N)c(N)nc(S[C@@H]3O[C@H](O)[C@H](O)[C@H](O)[C@H]3O)c2C#N)cc1 | 0.115 mg/kg | 0.13 mg/kg | 56% | 47%
10 | N#Cc1c(N)nc(S[C@@H]2O[C@H](O)[C@H](O)[C@H](O)[C@H]2O)c(C#N)c1-c1ccc2ccccc2c1 | 0.145 mg/kg | 0.125 mg/kg | 57% | 53%
11 | COc1ccc(C2C(C#N)=C(N)NC(S[C@@H]3O[C@H](O)[C@@H](O)[C@H](O)[C@H]3O)=C2C#N)cc1 (stereo not given in full) | 0.11 mg/kg | 0.095 mg/kg | 69% | 55%
12 | COc1ccc(C2C(C#N)=C(N)NC(S[C@@H]3O[C@H](O)[C@H](O)[C@H](O)[C@H]3O)=C2C#N)cc1 (stereo not given in full) | 0.06 mg/kg | 0.08 mg/kg | 63% | 44%
13 | N#Cc1c(N)nc(S[C@@H]2O[C@H](O)[C@@H](O)[C@H](O)[C@H]2O)c(C#N)c1-c1ccc(Br)cc1 | 0.105 mg/kg | 0.12 mg/kg | 60% | 50%
14 | CC(=O)O[C@H]1O[C@@H](SC2=C(C#N)C(c3ccc(Br)cc3)C(C#N)=C(N)N2)[C@H](OC(C)=O)[C@@H](OC(C)=O)[C@@H]1OC(=O)O (stereo not given in full) | 0.09 mg/kg | 0.09 mg/kg | 31% | 29%
15 | COc1ccc(C2C(C#N)=C(N)NC(S[C@@H]3O[C@H](OC(C)=O)[C@H](OC(=O)O)[C@H](OC(C)=O)[C@H]3OC(C)=O)=C2C#N)cc1 (stereo not given in full) | 0.06 mg/kg | 0.065 mg/kg | 30% | 30%
16 | CC(=O)O[C@H]1O[C@@H](SC2=C(C#N)C(c3ccccc3)C(C#N)=C(N)N2)[C@H](OC(C)=O)[C@@H](OC(C)=O)[C@@H]1OC(=O)O (stereo not given in full) | 0.08 mg/kg | 0.075 mg/kg | 29% | 30%
17 | CC(=O)O[C@H]1O[C@@H](Sc2nc(N)c(C#N)c(-c3ccc4ccccc4c3)c2C#N)[C@H](OC(C)=O)[C@@H](OC(C)=O)[C@H]1OC(C)=O | 0.125 mg/kg | 0.135 mg/kg | 50% | 39%
18 | N#CC1=C(N)NC(S[C@@H]2O[C@H](O)[C@H](O)[C@H](O)[C@H]2O)=C(C#N)C1c1ccc2ccccc2c1 (stereo not given in full) | 0.13 mg/kg | 0.12 mg/kg | 60% | 45%
19 | COc1ccc(C2C(C#N)=C(N)NC(S[C@@H]3O[C@H](OC(C)=O)[C@@H](OC(=O)O)[C@H](OC(C)=O)[C@H]3OC(C)=O)=C2C#N)cc1 (stereo not given in full) | 0.15 mg/kg | 0.16 mg/kg | 39% | 25%
20 | N#Cc1c(N)nc(S[C@@H]2O[C@H](O)[C@@H](O)[C@H](O)[C@H]2O)c(C#N)c1-c1ccc2ccccc2c1 | 0.13 mg/kg | 0.11 mg/kg | 58% | 51%
